Calls of active or inactive are those of the source. The rule behind the calls is not given here.
What was measured:
[1] = test system: HEL; assay: Cytotoxicity against HEL; format: cell-based; settings: human
[2] = test system: Human betaherpesvirus 5; assay: Antiviral actiivty against Human herpesvirus 5 Davis infected in HEL assessed as reduction of virus-induced plaque formation; format: functional, organism-based; settings: Human betaherpesvirus 5, Davis
How it was run: (§1)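 HCMV strains AD-169 and Davis were tested on confluent human embryonic lung fibroblast monolayers infected with 100 PFU in the presence of serial compound concentrations. Plaques were counted once formation was complete in untreated infected controls. EC50 is the concentration that cuts plaque formation by 50%.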

[3] = test system: Human betaherpesvirus 5; assay: Antiviral actiivty against Human herpesvirus 5 AD169 infected in HEL assessed as reduction of virus-induced plaque formation; format: functional, organism-based; settings: Human betaherpesvirus 5, AD169; how it was run: as §1
[4] = test system: Coxsackievirus B4; assay: Antiviral activity against Coxsackie B4 virus; format: functional, organism-based
How it was run: (§2)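 Confluent HEL, Vero, HeLa or MDCK cell cultures were inoculated with 100 CCID50 of virus alongside varying compound concentrations. Cytopathicity was scored when it reached completion in untreated virus controls. EC50 is the concentration that reduces virus-induced cytopathogenicity by 50%.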

[5] = test system: Human alphaherpesvirus 1; assay: Antiviral activity against thymidine kinase deficient acyclovir-resistant Herpes simplex virus type 1 KOS; format: functional, organism-based
[6] = Cytotoxicity against human CEM cells; format: cell-based; settings: CCRF-CEM (CEM) cells
[7] = test system: Human alphaherpesvirus 3; assay: Antiviral activity against Varicella-zoster virus YS; format: functional, organism-based
How it was run: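 VZV was assayed by plaque formation. Confluent cell cultures received 10 or 100 PFU with varying compound concentrations, and plaques were recorded once complete in untreated infected controls. EC50 is the concentration that reduces plaque formation by 50%.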

[8] = test system: Punta Toro virus; assay: Antiviral activity against Punta Toro virus; format: functional, organism-based; how it was run: as §2
[9] = test system: Vesicular stomatitis virus; assay: Antiviral activity against Vesicular stomatitis virus; format: functional, organism-based
[10] = test system: Human immunodeficiency virus 2; assay: Antiviral activity against HIV2 ROD infected in human CEM cells assessed as inhibition of virus-induced giant cell formation after 4 to 5 days; format: functional, organism-based; settings: ISOLATE ROD, CCRF-CEM
How it was run: (§3)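 CEM cells at about 3 × 10^5 cells/mL were infected with 100 CCID50 of HIV per mL, with compound dilutions present. They were incubated 4–5 days at 37 °C in humidified CO2, and syncytia were scored microscopically. EC50 is the concentration that inhibits giant cell formation by 50%.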

[11] = test system: Human alphaherpesvirus 2; assay: Antiviral activity against Herpes simplex virus type 2 G; format: functional, organism-based; settings: strain G; how it was run: as §2
[12] = test system: Vaccinia virus; assay: Antiviral activity against Vaccinia virus Lederle; format: functional, organism-based; settings: Orthopoxvirus vaccinia
[13] = test system: Influenza A virus; assay: Antiviral activity against Influenza virus A virus H1N1; format: functional, organism-based
How it was run: (§4)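 The assay was a cell-based cytopathicity inhibition test on confluent monolayers with serial compound dilutions. EC50 was the concentration that reduced virus-induced cytopathicity by 50%.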

[14] = test system: Human respirovirus 3; assay: Antiviral activity against Parainfluenza virus 3; format: functional, organism-based; how it was run: as §2
[15] = test system: Influenza B virus; assay: Antiviral activity against Influenza B virus; format: functional, organism-based; how it was run: as §4
[16] = test system: Feline coronavirus; assay: Antiviral activity against Feline coronavirus; format: functional, organism-based
[17] = test system: Human alphaherpesvirus 2; assay: Antiviral activity against Herpes simplex virus type 2 Lyons; format: functional, organism-based; how it was run: as §2
[18] = test system: Human alphaherpesvirus 1; assay: Antiviral activity against Herpes simplex virus type 1 KOS; format: functional, organism-based; how it was run: as §2
[19] = test system: Influenza A virus; assay: Antiviral activity against Influenza virus A virus H3N2; format: functional, organism-based; how it was run: as §4
[20] = Cytotoxicity against HEL assessed as minimum cytotoxic concentration required to cause microscopically detectable alteration in cell morphology; format: cell-based; settings: human, HEL cells
[21] = test system: Human immunodeficiency virus 1; assay: Antiviral activity against HIV1 3B infected in human CEM cells assessed as inhibition of virus-induced giant cell formation after 4 to 5 days; format: functional, organism-based; settings: CCRF-CEM; how it was run: as §3
[22] = test system: Respiratory syncytial virus; assay: Antiviral activity against Respiratory syncytial virus Long; format: functional, organism-based; how it was run: as §2
[23] = test system: Human alphaherpesvirus 3; assay: Antiviral activity against Varicella-zoster virus OKA; format: functional; settings: strain Oka vaccine
How it was run: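 Confluent cell monolayers were infected with 10 or 100 PFU of VZV in the presence of serial compound dilutions. Plaque formation was recorded once untreated infected controls reached completion. EC50 was the concentration that reduced plaque formation by 50%.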

[24] = test system: Sindbis virus; assay: Antiviral activity against Sindbis virus; format: functional, organism-based; how it was run: as §2
[25] = test system: Mammalian orthoreovirus 1; assay: Antiviral activity against Reovirus-1; format: functional, organism-based; how it was run: as §2

Row | SMILES | CC50 [1] [µM] | EC50 [2] [µM] | EC50 [3] [µM] | Activity [4] | Activity [5] | Activity [7] | Activity [8] | Activity [9] | Activity [10] | Activity [11] | Activity [12] | Activity [13] | Activity [14] | Activity [15] | Activity [16] | Activity [17] | Activity [18] | Activity [19] | MCC [20] [µM] | Activity [22] | also measured
1 | Cc1cc(C)cc(OCCCCCn2ccc(=O)[nH]c2=O)c1 | > 100 | > 100 | > 100 | inactive | inactive | inactive | inactive | inactive | inactive | inactive | inactive | inactive | inactive | inactive | inactive | inactive | inactive | inactive | > 100 | inactive | CC50 [6]: 154 µM; EC50 ([21]; Human immunodeficiency virus 1, 3B): 24 µM; Activity [23]: inactive; Activity [24]: inactive; Activity [25]: inactive
2 | Cc1ccccc1OCCCCCn1ccc(=O)[nH]c1=O | > 100 | > 100 | > 100 | inactive | inactive | inactive | inactive | inactive | inactive | inactive | inactive | inactive | inactive | inactive | inactive | inactive | inactive | inactive | > 100 | inactive | Activity [21]: inactive; Activity [23]: inactive; Activity [24]: inactive; Activity [25]: inactive
